# Measured values reported in ChEMBL document CHEMBL1134845, “Syntheses and biological activities of a novel group of steroidal derived inhibitors for human Cdc25A protein phosphatase” (J Med Chem, 2001).
# Legend:
# 786-0 = experiment: Growth inhibitory activity was determined against 786-0 cancer cell line of renal cancer; assay type: functional; conditions: Homo sapiens
# Outline: (§1)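 NCI 60 human tumour cell line screen run at the National Cancer Institute. Cell growth and viability read with the protein stain sulforhodamine B, which binds basic amino acids of cells left attached after washing. […] MG MID is the mean GI50 calculated over all panels.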
# A549 = experiment: Growth inhibitory activity was determined against A549/ATCC cancer cell line of non-small cell lung cancer; assay type: functional, Homo sapiens; conditions: Homo sapiens, A549; outline: as §1
# COLO 205 = experiment: Growth inhibitory activity was determined against COLO 205 cancer cell line colon cancer; assay type: functional, Homo sapiens; conditions: Homo sapiens, COLO 205; outline: as §1
# HT-29 = experiment: Growth inhibitory activity was determined against HT-29 cancer cell line colon cancer; assay type: functional, Homo sapiens; conditions: Homo sapiens, HT-29; outline: as §1
# HCC 2998 = experiment: Growth inhibitory activity was determined against HCC2998 cancer cell line colon cancer; assay type: functional, Homo sapiens; conditions: Homo sapiens, HCC 2998; outline: as §1
# LOX IMVI = experiment: Growth inhibitory activity was determined against LOX IMVI cancer cell line of melanoma; assay type: functional, Homo sapiens; conditions: Homo sapiens, LOX IMVI; outline: as §1
# OVCAR-3 [1] = experiment: Growth inhibitory activity was determined against OVCAR-3 cancer cell lines of Ovarian cancer; assay type: functional; conditions: Homo sapiens; outline: as §1
# NCI-H23 = experiment: Growth inhibitory activity was determined against NCI-H23 cancer cell line of non-small cell lung cancer; assay type: functional, Homo sapiens; conditions: Homo sapiens, NCI-H23; outline: as §1
# NCI-H522 = experiment: Growth inhibitory activity was determined against NCI-H522 cancer cell line of non-small cell lung cancer; assay type: functional; conditions: Homo sapiens; outline: as §1
# NCI/ADR-RES = experiment: Growth inhibitory activity was determined against NCI/ADR-RES cancer cell line of Breast cancer; assay type: functional, Homo sapiens; conditions: Homo sapiens, NCI/ADR-RES; outline: as §1
# OVCAR-8 [2] = experiment: Growth inhibitory activity was determined against OVCAR-8 cancer cell lines of Ovarian cancer; assay type: functional; conditions: Homo sapiens; outline: as §1
# SN12C = experiment: Growth inhibitory activity was determined against SN12C cancer cell line of renal cancer; assay type: functional; conditions: Homo sapiens; outline: as §1
# SF-539 = experiment: Growth inhibitory activity was determined against SF-539 cancer cell line of CNS cancer; assay type: functional; conditions: Homo sapiens; outline: as §1
# SF-268 = experiment: Growth inhibitory activity was determined against SF-268 cancer cell line of CNS cancer; assay type: functional; conditions: Homo sapiens; outline: as §1
# SK-MEL-5 = experiment: Growth inhibitory activity was determined against SK-MEL-5 cancer cell line of melanoma; assay type: functional, Homo sapiens; conditions: Homo sapiens, SK-MEL-5; outline: as §1
# UO-31 = experiment: Growth inhibitory activity was determined against UO-31 cancer cell line of renal cancer; assay type: functional; conditions: Homo sapiens; outline: as §1
# U-251 = experiment: Growth inhibitory activity was determined against U-251 cancer cell line of CNS cancer; assay type: functional; conditions: Homo sapiens; outline: as §1
# PC-3 = experiment: Growth inhibitory activity was determined against PC-3 cancer cell line of Prostate cancer; assay type: functional; conditions: Homo sapiens; outline: as §1
# T47D = experiment: Growth inhibitory activity was determined against T-47D cancer cell line of Breast cancer; assay type: functional, Homo sapiens; conditions: Homo sapiens, T47D; outline: as §1
# BT-549 (Homo sapiens) = experiment: Growth inhibitory activity was determined against BT-549 cancer cell line of Breast cancer; conditions: Homo sapiens, BT-549
# [3] = target: T1, M-phase inducer phosphatase 1 (Homo sapiens) (UniProt P30304); experiment: Inhibitory activity tested against cell division cycle 25A (assay using p-nitro phenyl phosphate (pNPP) as substrate)
# T1 sequence (whole entry): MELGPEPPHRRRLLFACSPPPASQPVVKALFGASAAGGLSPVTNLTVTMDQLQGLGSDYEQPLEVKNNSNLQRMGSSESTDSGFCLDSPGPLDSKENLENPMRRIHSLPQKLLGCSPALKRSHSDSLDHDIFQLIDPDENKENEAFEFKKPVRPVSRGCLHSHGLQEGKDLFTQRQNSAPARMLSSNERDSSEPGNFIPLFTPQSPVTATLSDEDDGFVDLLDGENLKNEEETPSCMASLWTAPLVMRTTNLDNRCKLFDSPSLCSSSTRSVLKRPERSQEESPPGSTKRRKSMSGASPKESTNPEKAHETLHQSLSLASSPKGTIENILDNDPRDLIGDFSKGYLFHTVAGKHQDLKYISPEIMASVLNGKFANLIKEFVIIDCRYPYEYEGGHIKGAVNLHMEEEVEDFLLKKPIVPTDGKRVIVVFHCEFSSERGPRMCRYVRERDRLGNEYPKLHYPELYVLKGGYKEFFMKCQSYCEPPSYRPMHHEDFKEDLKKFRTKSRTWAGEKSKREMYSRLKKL
# [4] = target: T1, M-phase inducer phosphatase 1 (Homo sapiens); experiment: Inhibitory activity tested against cell division cycle 25A (assay using fluorescein diphosphate (FDP) as substrate)
# Outline: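 Recombinant human GST-Cdc25A fusion protein, each batch calibrated so that FDP was dephosphorylated linearly over 20 min. Fluorescein diphosphate was the substrate. Reactions ran 15 min at 25 °C in the dark and were stopped with sodium orthovanadate. Fluorescein monophosphate was read at 485 nm excitation and 530 nm emission. IC50 came from at least two independent runs, each in triplicate.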
# OVCAR-8 [5] = experiment: Growth inhibitory activity was determined against OVCAR-8 cancer cell line of Ovarian cancer; assay type: functional; conditions: Homo sapiens; outline: as §1
# OVCAR-3 [6] = experiment: Growth inhibitory activity was determined against OVCAR-3 cancer cell line of Ovarian cancer; assay type: functional; conditions: Homo sapiens; outline: as §1
# [7] = target: Receptor-type tyrosine-protein phosphatase C, CD45 (Homo sapiens) (UniProt P08575); experiment: Inhibitory activity tested against human CD45 receptor-type tyrosine-protein phosphatase C
# Receptor-type tyrosine-protein phosphatase C, CD45 (Homo sapiens), sequence (P08575 whole entry, looked up): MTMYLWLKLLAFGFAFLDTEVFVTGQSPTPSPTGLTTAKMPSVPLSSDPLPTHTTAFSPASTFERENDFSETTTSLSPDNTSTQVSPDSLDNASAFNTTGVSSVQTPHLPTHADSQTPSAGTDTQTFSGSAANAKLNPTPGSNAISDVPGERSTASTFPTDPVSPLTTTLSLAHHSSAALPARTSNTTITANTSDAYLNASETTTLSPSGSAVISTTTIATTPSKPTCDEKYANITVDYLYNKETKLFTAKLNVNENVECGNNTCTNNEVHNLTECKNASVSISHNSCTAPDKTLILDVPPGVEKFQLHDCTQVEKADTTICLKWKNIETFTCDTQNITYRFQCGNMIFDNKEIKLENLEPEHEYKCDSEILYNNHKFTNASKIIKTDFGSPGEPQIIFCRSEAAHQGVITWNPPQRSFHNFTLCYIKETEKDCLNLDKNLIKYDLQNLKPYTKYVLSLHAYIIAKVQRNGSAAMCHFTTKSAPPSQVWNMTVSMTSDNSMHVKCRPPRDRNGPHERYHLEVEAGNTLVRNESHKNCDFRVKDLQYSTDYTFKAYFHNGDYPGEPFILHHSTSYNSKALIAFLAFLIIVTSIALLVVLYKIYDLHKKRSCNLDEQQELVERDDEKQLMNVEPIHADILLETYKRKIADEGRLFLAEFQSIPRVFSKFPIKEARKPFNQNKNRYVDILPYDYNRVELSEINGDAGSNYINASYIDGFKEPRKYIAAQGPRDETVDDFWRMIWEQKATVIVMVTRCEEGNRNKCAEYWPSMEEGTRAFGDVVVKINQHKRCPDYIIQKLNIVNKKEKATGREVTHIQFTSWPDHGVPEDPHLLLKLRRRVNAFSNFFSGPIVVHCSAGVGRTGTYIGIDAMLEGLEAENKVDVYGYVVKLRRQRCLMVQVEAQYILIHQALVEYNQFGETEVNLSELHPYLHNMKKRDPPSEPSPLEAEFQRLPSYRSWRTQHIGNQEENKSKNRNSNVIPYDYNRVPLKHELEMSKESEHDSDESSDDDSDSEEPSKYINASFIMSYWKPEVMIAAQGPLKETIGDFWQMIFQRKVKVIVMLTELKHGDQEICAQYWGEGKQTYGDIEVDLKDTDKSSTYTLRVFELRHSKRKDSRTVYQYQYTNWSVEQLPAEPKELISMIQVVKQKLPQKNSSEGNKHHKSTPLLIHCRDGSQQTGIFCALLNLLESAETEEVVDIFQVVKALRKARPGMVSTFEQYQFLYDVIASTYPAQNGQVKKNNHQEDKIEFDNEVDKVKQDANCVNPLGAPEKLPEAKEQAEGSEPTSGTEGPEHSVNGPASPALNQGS
GI50 (786-0),GI50 (A549),GI50 (COLO 205),GI50 (HT-29),GI50 (HCC 2998),GI50 (NCI-H23),GI50 (SK-MEL-5),GI50 (U-251),GI50 (PC-3),GI50 (T47D),GI50 (BT-549 (Homo sapiens)),SMILES,GI50 (LOX IMVI),GI50 (NCI/ADR-RES),GI50 (SN12C),GI50 (SF-539),GI50 (UO-31),further results
9.23 µM,8.25 µM,5.26 µM,5.52 µM,5.1 µM,5.75 µM,10.8 µM,6.01 µM,7.77 µM,8.41 µM,5.05 µM,CC(C)CCCC(C)[C@H]1CC[C@H]2[C@H](CC(=O)O)[C@@H]([C@@]3(C)CC[C@@H](CC#N)O3)CC[C@]12C (stereo partly specified),6.23 µM,5.44 µM,5.4 µM,19.5 µM,15.3 µM,GI50 (OVCAR-3 [1]): 5.66 µM; GI50 (NCI-H522): 0.94 µM; GI50 (OVCAR-8 [2]): 4.76 µM; GI50 (SF-268): 2.86 µM
11.5 µM,5.21 µM,5.1 µM,7.77 µM,6.33 µM,5.12 µM,5.98 µM,6.49 µM,7.36 µM,8.39 µM,5.62 µM,C=C(CCCCC#N)[C@H]1CC[C@]2(C)[C@@H]([C@H](C)CCCC(C)C)CC[C@H]2[C@@H]1CC(=O)O,4.92 µM,5.66 µM,6.9 µM,4.5 µM,9.41 µM,IC50 [3]: 8.3 µM; IC50 [4]: 2.2 µM; GI50 (OVCAR-8 [5]): 4.78 µM; GI50 (OVCAR-3 [6]): 6.64 µM; IC50 [7]: 12.2 µM
